From ChEMBL document CHEMBL4368872, “Synthesis and anticonvulsant activity of phenoxyacetyl derivatives of amines, including aminoalkanols and amino acids” (Medchemcomm, 2018)
The source made the active and inactive calls. No cut-off for these calls is given here.

Experiments:
Mus musculus [1] = experiment: Anticonvulsant activity in CF-1 mouse assessed as protection against 44 mA current-induced seizure at 30 mg/kg, ip after 0.5 hrs by 6 Hz psychomotor test; type: functional, organism-based
How it was run: (§1)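 Mice dosed i.p. (30, 100, 300 mg/kg; one line at 120 mg/kg read at 15 min). Corneal stimulation at 6 Hz, 44 mA for 3 s from a constant-current device induces a psychomotor seizure with stunned posture, forelimb automatisms, clonus, vibrissae twitching and Straub tail. Scored as number of animals protected / number tested (4 per group) at 0.5 and 2 h.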

[2] = Neurotoxicity in CF-1 mouse at 100 mg/kg, ip measured after 2 hrs by rotarod test; type: toxicity, organism-based; conditions: in vivo
How it was run: (§2)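 Mice dosed i.p. were placed on a 1 in. knurled rod turning at 6 rpm. Toxicity was scored as failure to keep balance for at least 1 min, i.e. falling off three or more times. Results are reported as animals showing toxicity / animals tested at each time point.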

Mus musculus [3] = experiment: Anticonvulsant activity in CF-1 mouse model of maximal electroshock-induced seizure assessed as suppression of tonic hind limb extension at 30 mg/kg, ip measured at 2 hrs post dose; type: functional, organism-based
Mus musculus [4] = experiment: Anticonvulsant activity in CF-1 mouse assessed as protection against 44 mA current-induced seizure at 100 mg/kg, ip after 0.5 hrs by 6 Hz psychomotor test; type: functional, organism-based; how it was run: as §1
[5] = Neurotoxicity in CF-1 mouse at 30 mg/kg, ip measured after 0.5 hrs by rotarod test; type: toxicity, organism-based; conditions: in vivo; how it was run: as §2
Mus musculus [6] = experiment: Anticonvulsant activity in CF-1 mouse assessed as protection against 44 mA current-induced seizure at 300 mg/kg, ip after 0.5 hrs by 6 Hz psychomotor test; type: functional, organism-based; how it was run: as §1
Mus musculus [7] = experiment: Anticonvulsant activity in CF-1 mouse model of maximal electroshock-induced seizure assessed as suppression of tonic hind limb extension at 30 mg/kg, ip measured at 0.5 hrs post dose; type: functional, organism-based
How it was run: (§3)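 Mice dosed i.p. and given maximal electroshock at 50 mA. Read-out is protection, reported as number protected / number tested at 0.25, 0.5, 1 and 4 h after dosing.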

Mus musculus [8] = experiment: Anticonvulsant activity in CF-1 mouse model of maximal electroshock-induced seizure assessed as suppression of tonic hind limb extension at 300 mg/kg, ip measured at 0.5 hrs post dose; type: functional, organism-based; how it was run: as §3
Mus musculus [9] = experiment: Anticonvulsant activity in CF-1 mouse model of maximal electroshock-induced seizure assessed as suppression of tonic hind limb extension at 100 mg/kg, ip measured at 2 hrs post dose; type: functional, organism-based
Mus musculus [10] = experiment: Anticonvulsant activity in CF-1 mouse assessed as protection against 44 mA current-induced seizure at 30 mg/kg, ip after 2 hrs by 6 Hz psychomotor test; type: functional, organism-based; how it was run: as §1
[11] = Neurotoxicity in CF-1 mouse at 300 mg/kg, ip measured after 0.5 hrs by rotarod test; type: toxicity, organism-based; conditions: in vivo; how it was run: as §2
Mus musculus [12] = experiment: Anticonvulsant activity in CF-1 mouse assessed as protection against 44 mA current-induced seizure at 100 mg/kg, ip after 2 hrs by 6 Hz psychomotor test; type: functional, organism-based; how it was run: as §1
[13] = Neurotoxicity in CF-1 mouse at 30 mg/kg, ip measured after 2 hrs by rotarod test; type: toxicity, organism-based; conditions: in vivo; how it was run: as §2
[14] = Neurotoxicity in CF-1 mouse at 100 mg/kg, ip measured after 0.5 hrs by rotarod test; type: toxicity, organism-based; conditions: in vivo; how it was run: as §2
[15] = Neurotoxicity in CF-1 mouse at 300 mg/kg, ip measured after 2 hrs by rotarod test; type: toxicity, organism-based; conditions: in vivo; how it was run: as §2
Mus musculus [16] = experiment: Anticonvulsant activity in ip dosed CF-1 mouse model of subcutaneous pentylenetetrazole-induced seizure assessed as reduction in convulsions; type: functional
How it was run: (§4)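 Mice given test compound i.p.; pentylenetetrazole 85 mg kg⁻¹ in 0.9% NaCl injected subcutaneously into posterior midline of neck. Seizures observed for at least 30 min. Protected = no fore and/or hind limb clonus, jaw chomping or vibrissae twitching (3 to 5 s). Screening doses 30, 100, 300 mg kg⁻¹; read at 0.25, 0.5, 1.0, 4.0 h; scored as protected/tested.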

Mus musculus [17] = experiment: Anticonvulsant activity in ip dosed CF-1 mouse model of subcutaneous pentylenetetrazole-induced seizure assessed as time required for reduction in convulsions; type: functional; how it was run: as §4
Mus musculus [18] = experiment: Anticonvulsant activity in CF-1 mouse assessed as protection against 44 mA current-induced seizure at 40 to 80 mg/kg, ip after 0.5 hrs by 6 Hz psychomotor test; type: functional
[19] = Neurotoxicity in Sprague-Dawley rat at 100 mg/kg, ip measured after 2 hrs by rotarod test; type: toxicity, organism-based; conditions: Sprague-Dawley, in vivo
How it was run: (§5)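 Rat neurotoxicity after i.p. or p.o. dosing was scored as animals impaired / animals tested at each time point. For p.o. dosing, TD50 was obtained by probit analysis.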

Mus musculus [20] = experiment: Anticonvulsant activity in CF-1 mouse model of subcutaneous pentylenetetrazole-induced seizure assessed as reduction in convulsions at 300 mg/kg, ip measured at 0.5 hrs post dose; type: functional, organism-based
How it was run: (§6)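 Mice dosed i.p., then given pentylenetetrazole 85 mg/kg in 0.9% NaCl s.c. into the posterior midline of the neck. Seizures watched for at least 30 min. Scored as protected / tested at 0.5 and 4 h.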

[21] = Neurotoxicity in CF-1 mouse at 100 mg/kg, ip measured after 1 hr by rotarod test; type: toxicity, organism-based; conditions: in vivo; how it was run: as §2
Mus musculus [22] = experiment: Anticonvulsant activity in CF-1 mouse model of maximal electroshock-induced seizure assessed as suppression of tonic hind limb extension at 30 mg/kg, ip measured at 4 hrs post dose; type: functional, organism-based; how it was run: as §3
[23] = Neurotoxicity in CF-1 mouse at 300 mg/kg, ip measured after 4 hrs by rotarod test; type: toxicity, organism-based; conditions: in vivo; how it was run: as §2
Mus musculus [24] = experiment: Anticonvulsant activity in CF-1 mouse model of subcutaneous pentylenetetrazole-induced seizure assessed as reduction in convulsions at 30 mg/kg, ip measured at 4 hrs post dose; type: functional, organism-based; how it was run: as §6
[25] = Neurotoxicity in Sprague-Dawley rat at 30 mg/kg, po measured after 2 hrs by rotarod test; type: toxicity, organism-based; conditions: in vivo; how it was run: as §5
Mus musculus [26] = experiment: Anticonvulsant activity in CF-1 mouse model of maximal electroshock-induced seizure assessed as suppression of tonic hind limb extension at 100 mg/kg, ip measured at 4 hrs post dose; type: functional, organism-based; how it was run: as §3
[27] = Neurotoxicity in CF-1 mouse at 30 mg/kg, ip measured after 4 hrs by rotarod test; type: toxicity, organism-based; conditions: in vivo; how it was run: as §2
[28] = Neurotoxicity in CF-1 mouse at 100 mg/kg, ip measured after 4 hrs by rotarod test; type: toxicity, organism-based; conditions: in vivo; how it was run: as §2
[29] = Neurotoxicity in Sprague-Dawley rat at 30 mg/kg, po measured after 4 hrs by rotarod test; type: toxicity, organism-based; conditions: in vivo; how it was run: as §5
Rattus norvegicus [30] = experiment: Anticonvulsant activity in Sprague-Dawley rat model of maximal electroshock-induced seizure assessed as suppression of tonic hind limb extension at 30 mg/kg, po measured at 1 hr post dose; type: functional, organism-based
How it was run: (§7)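 Rats given 30 mg/kg p.o. and tested by maximal electroshock at 150 mA. Scored as number protected / number tested (4 per group) at 0.25, 0.5, 1, 2 and 4 h after dosing.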

Rattus norvegicus [31] = experiment: Anticonvulsant activity in Sprague-Dawley rat model of maximal electroshock-induced seizure assessed as suppression of tonic hind limb extension at 30 mg/kg, po measured at 2 hrs post dose; type: functional, organism-based; how it was run: as §7
[32] = Neurotoxicity in Sprague-Dawley rat at 30 mg/kg, po measured after 1 hr by rotarod test; type: toxicity, organism-based; conditions: in vivo; how it was run: as §5
Mus musculus [33] = experiment: Anticonvulsant activity in CF-1 mouse model of maximal electroshock-induced seizure assessed as suppression of tonic hind limb extension at 100 mg/kg, ip measured at 0.5 hrs post dose; type: functional, organism-based; how it was run: as §3
[34] = Neurotoxicity in Sprague-Dawley rat at 30 mg/kg, po measured after 0.5 hrs by rotarod test; type: toxicity, organism-based; conditions: in vivo; how it was run: as §5
Mus musculus [35] = experiment: Anticonvulsant activity in CF-1 mouse model of maximal electroshock-induced seizure assessed as suppression of tonic hind limb extension at 300 mg/kg, ip measured at 4 hrs post dose; type: functional, organism-based; how it was run: as §3
Mus musculus [36] = experiment: Anticonvulsant activity in CF-1 mouse model of subcutaneous pentylenetetrazole-induced seizure assessed as reduction in convulsions at 300 mg/kg, ip measured at 4 hrs post dose; type: functional, organism-based; how it was run: as §6
Mus musculus [37] = experiment: Anticonvulsant activity in CF-1 mouse model of subcutaneous pentylenetetrazole-induced seizure assessed as reduction in convulsions at 30 mg/kg, ip measured at 0.5 hrs post dose; type: functional, organism-based; how it was run: as §6
Mus musculus [38] = experiment: Anticonvulsant activity in CF-1 mouse model of subcutaneous pentylenetetrazole-induced seizure assessed as reduction in convulsions at 100 mg/kg, ip measured at 0.5 hrs post dose; type: functional, organism-based; how it was run: as §6
Rattus norvegicus [39] = experiment: Anticonvulsant activity in Sprague-Dawley rat model of maximal electroshock-induced seizure assessed as suppression of tonic hind limb extension at 30 mg/kg, po measured at 0.5 hrs post dose; type: functional, organism-based; how it was run: as §7
Rattus norvegicus [40] = experiment: Anticonvulsant activity in Sprague-Dawley rat model of maximal electroshock-induced seizure assessed as suppression of tonic hind limb extension at 30 mg/kg, po measured at 0.25 hrs post dose; type: functional, organism-based; how it was run: as §7
Mus musculus [41] = experiment: Anticonvulsant activity in CF-1 mouse model of subcutaneous pentylenetetrazole-induced seizure assessed as reduction in convulsions at 100 mg/kg, ip measured at 4 hrs post dose; type: functional, organism-based; how it was run: as §6
[42] = Neurotoxicity in Sprague-Dawley rat at 30 mg/kg, po measured after 0.25 hrs by rotarod test; type: toxicity, organism-based; conditions: in vivo; how it was run: as §5
Mus musculus [43] = experiment: Anticonvulsant activity in CF-1 mouse model of maximal electroshock-induced seizure assessed as suppression of tonic hind limb extension at 100 mg/kg, ip measured at 1 hr post dose; type: functional, organism-based; how it was run: as §3
Mus musculus [44] = experiment: Anticonvulsant activity in CF-1 mouse assessed as protection against 44 mA current-induced seizure at 300 mg/kg, ip after 2 hrs by 6 Hz psychomotor test; type: functional, organism-based; how it was run: as §1

Cc1cccc(C)c1OCC(=O)N[C@H]1CC[C@H](OC(=O)COc2c(C)cccc2C)CC1
Activity (Mus musculus [1]): inactive | Activity [2]: Non-Toxic | Activity (Mus musculus [3]): inactive | Activity (Mus musculus [4]): inactive | Activity [5]: Non-Toxic | Activity (Mus musculus [6]): inactive | Activity (Mus musculus [7]): inactive | Activity (Mus musculus [8]): inactive | Activity (Mus musculus [9]): inactive | Activity (Mus musculus [10]): inactive | Activity [11]: Non-Toxic | Activity (Mus musculus [12]): inactive | Activity [13]: Non-Toxic | Activity [14]: Non-Toxic | Activity [15]: Non-Toxic

CC(=O)[C@H]1CC[C@H]2[C@@H]3CC[C@H]4C[C@H](O)CC[C@]4(C)[C@H]3CC[C@]12C [BREXANOLONE]
ED50 (Mus musculus [16]): 13.7 mg/kg | Time (Mus musculus [17]): 0.17 h

NC(=O)N1c2ccccc2C=Cc2ccccc21 [CARBAMAZEPINE]
%max (Mus musculus [18]): 75% | TD50 at 2 h [19]: 364 mg/kg

Cc1cccc(C)c1OCC(=O)NCC(C)O (configuration not stated)
Activity (Mus musculus [20]): inactive | Activity [21]: Non-Toxic | Activity (Mus musculus [22]): inactive | Activity [5]: Non-Toxic | Activity (Mus musculus [7]): inactive | Activity [23]: Non-Toxic | Activity (Mus musculus [24]): inactive | Activity [25]: Non-Toxic | Activity (Mus musculus [8]): Active | Activity (Mus musculus [26]): inactive | Activity [27]: Non-Toxic | Activity [28]: Non-Toxic | Activity [29]: Non-Toxic | Activity (Rattus norvegicus [30]): inactive | Activity (Rattus norvegicus [31]): inactive | Activity [32]: Non-Toxic | Activity (Mus musculus [33]): inactive | Activity [11]: Toxic | Activity [34]: Non-Toxic | Activity (Mus musculus [35]): inactive | Activity (Mus musculus [36]): inactive | Activity (Mus musculus [37]): inactive | Activity (Mus musculus [38]): inactive | Activity (Rattus norvegicus [39]): inactive | Activity (Rattus norvegicus [40]): inactive | Activity (Mus musculus [41]): inactive | Activity [14]: Non-Toxic | Activity [42]: Non-Toxic | Activity (Mus musculus [43]): inactive

Cc1cccc(OCC(=O)N[C@H]2CC[C@H](O)CC2)c1C
Activity (Mus musculus [1]): inactive | Activity [2]: Non-Toxic | Activity (Mus musculus [3]): inactive | Activity [5]: Non-Toxic | Activity (Mus musculus [7]): inactive | Activity (Mus musculus [8]): Active | Activity (Mus musculus [9]): inactive | Activity (Mus musculus [10]): inactive | Activity (Mus musculus [33]): inactive | Activity (Mus musculus [12]): inactive | Activity [13]: Non-Toxic | Activity [14]: Non-Toxic | Activity (Mus musculus [44]): Active | Activity [15]: Non-Toxic
